# Source: PubChem
# ERAP1 HTS inh: human ERAP1 aminopeptidase inhibitors, primary screen, biochemical, single point, plate reader. Endoplasmic reticulum aminopeptidase 1 (Homo sapiens), Q9NZ08. recombinant ERAP1, Leu-AMC fluorescence, 60 min. 340,000 compounds, 0.15% hits. AID 652197, 2013. inhibition, % at 10.7 µM;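 active = mean replicate inhibition of at least 30%, or all replicates individually reaching that 30% level; inactive = mean below 30% and not every replicate reaching it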
# PDI turbidity: inhibitors of human PDI, primary screen, biochemical, turbidity, single point, plate reader; Protein disulfide-isomerase (Homo sapiens), P07237; inhibition, % at 10 µM; 350,000 compounds, 0.052% hits; PDI insulin aggregation turbidity, A650, 90 min;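 active = mean inhibition across replicates of 30% or more, whatever share of single replicates reach that level; inconclusive = mean inhibition below 30% while every single replicate reaches 30%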
# FGF22 binding-1: binders of human FGF22 protein, primary screen, FGF22 synaptogenesis inhibitor project, biophysical, thermal shift, single point; Fibroblast growth factor 22 (Homo sapiens), Q9HCT0; recombinant FGF22 thermal shift, SYPRO orange fluorescence; percent of sucrose octasulfate shift, DMSO zero; activity (Tm shift, normalised), % at 9.99 µM; 340,000 compounds, 1.5% hits; AID 651658, 2012;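 active = mean Tm shift, scaled 0 neutral to 100 positive control, at about 1.3% or above, every replicate too, limit read from the data; inconclusive = no clear call, values can overlap the other calls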
# Target sequence (Q9HCT0 whole entry, looked up): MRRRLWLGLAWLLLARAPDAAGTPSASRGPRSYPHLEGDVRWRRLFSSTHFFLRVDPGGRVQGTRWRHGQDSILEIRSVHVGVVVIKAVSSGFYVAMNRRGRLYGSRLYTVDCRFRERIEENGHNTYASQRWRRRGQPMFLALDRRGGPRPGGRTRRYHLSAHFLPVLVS
# ERp5 block: inhibitors of ERp5-driven insulin aggregation, primary screen, biochemical, turbidity, absorbance 650 nm, single point; inhibition, % at 9.99 µM; Protein disulfide-isomerase A6 (Homo sapiens), Q15084; 90 min; 350,000 compounds, 0.05% hits;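 active = mean replicate inhibition above about 25%, with every replicate also reaching it, limit read from the data, passing the limit was not always enough; inconclusive = only one of those two criteria met; inactive = neither criterion met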
# Target sequence (Q15084 whole entry, looked up): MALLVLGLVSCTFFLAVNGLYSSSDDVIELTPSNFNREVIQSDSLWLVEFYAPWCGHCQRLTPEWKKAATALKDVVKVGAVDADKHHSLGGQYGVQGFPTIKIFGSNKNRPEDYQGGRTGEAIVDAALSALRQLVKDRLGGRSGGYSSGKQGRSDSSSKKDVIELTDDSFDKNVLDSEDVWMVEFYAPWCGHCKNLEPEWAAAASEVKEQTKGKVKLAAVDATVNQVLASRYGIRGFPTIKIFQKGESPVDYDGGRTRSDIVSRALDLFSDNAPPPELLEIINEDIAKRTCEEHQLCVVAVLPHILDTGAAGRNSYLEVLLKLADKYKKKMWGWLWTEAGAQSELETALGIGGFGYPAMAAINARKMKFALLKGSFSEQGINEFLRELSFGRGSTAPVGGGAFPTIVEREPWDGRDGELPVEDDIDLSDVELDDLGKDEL
# S100A4 inh HTS: inhibitors of S100A4-myosin IIA peptide binding, primary screen, biochemical, fluorescence polarization, TAMRA-MyoIIA peptide | Protein S100-A4 (Homo sapiens), P26447 | inhibition, % at 10.7 µM | 360,000 compounds, 0.14% hits | AID 652163, 2013;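 active = mean inhibition of at least 70% across replicates, with every replicate also reaching that level; inconclusive = mean inhibition reaches 70% but some replicates fall short; inactive = mean inhibition below 70%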
# Target sequence (P26447 whole entry, looked up): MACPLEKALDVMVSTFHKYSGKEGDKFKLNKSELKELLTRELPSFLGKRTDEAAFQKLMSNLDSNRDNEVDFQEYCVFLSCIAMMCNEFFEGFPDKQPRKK
#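 Material: S100A4 monomer protein | Medium: HEPES pH 7.2 with CaCl2, KCl, NaCl, DTT, Triton | Reagent: Labelled myosin peptide probe, 5 nM | Doses: One dose per compound | Times: 5 min incubation before reading | Benchmarks: Neutral control DMSO, positive control TFP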
# FGF22 binding-2: binders of human FGF22 protein, dose response, FGF22 synaptogenesis inhibitor project, biophysical, thermal shift, cherry-pick retest; shares compounds with FGF22 binding-1; recombinant FGF22 thermal shift, SYPRO orange fluorescence; thermal shift activity, °C (ΔTm) at 38 µM; 1,000 compounds, 2% hits;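 active = fitted rise in melting shift crosses a set limit at or below the top valid dose tested; inconclusive = flat fit at mid-level activity, or a poor quality fit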
# FGF22 TSA DP: binders of human FGF22 protein, dose response, FGF22 synaptogenesis inhibitor project, biophysical, thermal shift, dry powder. shares compounds with FGF22 binding-1. Tm shift (activity), % at 38 µM. 50 tested, under 10 active. Thermal shift assay, SYPRO orange, melting temperature shift. AID 743017, 2013;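 active = compounds whose fitted dose curve of melting temperature shift rises past a set threshold within the tested doses; inconclusive = flat curve at moderate activity, or poor curve fit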
# SYPRO no-protein: compound-only thermal shift signal without protein, dose response, artefact control for FGF22 binder project, biochemical, cherry-picked samples, RT-PCR instrument | compound-only SYPRO orange thermal shift counter-screen, no protein | 1,000 compounds, 2% hits | AC50, µM (titrated, usually from 38 µM) | shares compounds with FGF22 binding-1;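 active = rising signal whose fitted curve reaches the 0.54 level within the top valid dose, showing a melting point, actives reach about 13 µM in these data; inactive = the rest, including activity in the opposite direction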; also: value is where the raw curve crosses a fixed level and not half-maximal
# Numbers stand for hits; 0 = inactive; ? = inconclusive; - = not tested or not shown. This excerpt belongs to a sample that is enriched for hits.
SMILES,ERAP1 HTS inh,PDI turbidity,FGF22 binding-1,ERp5 block,S100A4 inh HTS,FGF22 binding-2,SYPRO no-protein,others
COc1ccc(CC(=O)Oc2ccc(C)cc2C)cc1,0,0,0,0,0,-,-,
CCc1cc(-c2[nH]ncc2-c2ccc3c(c2)OCCO3)c(O)cc1O,-,-,-,-,-,-,-,FGF22 TSA DP=0
Cc1ccc(OCCC(=O)OCC(=O)N2CCN(S(=O)(=O)c3ccc(C)cc3)CC2)cc1,0,0,0,0,0,-,-,
COC(=O)CSc1nc(N)nc(C)c1Cl,0,0,0,0,0,-,-,
O=[N+]([O-])c1cccc(-c2nc3ccc([N+](=O)[O-])cc3[nH]2)c1,0,0,0,0,0,-,-,
OC(c1cc(F)cc(Cl)c1)c1ncc(-c2cccc(C(F)(F)F)c2)[nH]1 (configuration not stated),0,0,0,0,0,-,-,
O=C(C[C@@H]1CC[C@@H](NC(=O)Nc2ccc3c(c2)OCO3)[C@H](CO)O1)NCCCN1CCOCC1,0,-,0,0,0,-,-,
Cc1cc(C(=O)NN=C2CCCC2)c2ccccc2n1,0,0,0,0,0,-,-,
COc1ccccc1CC(=O)Nc1ccc2c(C)cc(=O)oc2c1,0,0,0,0,0,-,-,
CC(=O)Nc1ccc(S(=O)(=O)Nc2ccc(Cl)nn2)cc1,-,0,-,-,-,-,-,
O=C(Cn1[nH]c(=O)c2ccccc2c1=O)Nc1cccnc1,0,0,2.2,0,0,0,0,
CCOC(=O)C1CCCN(C(=O)c2c(-c3ccccc3)noc2C)CC1 (configuration not stated),0,0,0,0,0,-,-,
O=C1C(=O)C(c2ccccc2)C(=O)C1c1ccccc1 (configuration not stated),0,0,5.8,0,0,0,0,
COc1ccc(N(C)S(=O)(=O)c2cccc(C(=O)Nc3ccc(N4CCOCC4)cc3)c2)cc1,0,0,2.3,0,0,0,0,
COc1ccccc1CNC(=O)[C@H](Cc1c[nH]c2ccccc12)NC(=O)[C@@H]1Cc2ccccc2CN1,0,-,0,0,0,-,-,
CN(Cc1ccccc1)C(=O)c1ncn(Cc2ccccc2)c1C(=O)N(C)Cc1ccccc1,0,0,0,0,0,-,-,
COCCNC(=O)[C@H]1[C@H](CO)[C@H]2Cn3c(ccc(-c4ccc(F)cc4)c3=O)[C@@H]1N2C(=O)NC(C)C,0,-,14,0,0,0,0,
Oc1c(CN2CCOCC2)cc(CN2CCOCC2)c(O)c1O,0,0,1.4,0,0,0,0,
O=C(COc1ccccc1-c1ccccc1)NCc1cccc(Cl)c1,0,0,0,0,0,-,-,
Cc1ccc(C2=NC3(CCCCC3)N=C2SCC(=O)Nc2ccc3c(c2)OCCO3)cc1,0,-,-,?,0,-,-,
C[C@@H]1CN([C@H](C)CO)C(=O)CCCn2cc(nn2)CO[C@H]1CN(C)S(=O)(=O)c1ccc(Oc2ccccc2)cc1,0,0,0,0,0,-,-,
C/C(=N\NC(=O)c1ccc(NS(=O)(=O)c2cccs2)cc1)c1cccs1,0,0,1.5,0,0,0,0,
CCc1nnc(NS(=O)(=O)c2ccc(NC(=O)c3ccc(Br)cc3)cc2)s1,0,0,1.6,0,0,0,0,
CC(=O)c1ccc(S(=O)(=O)N2CCN(c3nc(-c4cccnc4)nc4ccccc34)CC2)cc1,0,0,0,0,0,-,-,
COc1cc(NC(=O)c2ccc3c(c2)OCCO3)ccc1NC(=O)c1cccs1,0,0,2.0,0,0,0,10µM,
SMILES,ERAP1 HTS inh,PDI turbidity,FGF22 binding-1,ERp5 block,S100A4 inh HTS,FGF22 binding-2,SYPRO no-protein,others
CN(C)C1=NC(=O)/C(=C\c2ccccc2)S1,0,0,0,0,0,-,-,
COc1cc(-c2nc(C)c(C(C)=O)n2O)ccc1OCC(=O)Nc1ccc(Cl)cc1,0,0,2.5,0,0,0,0,
O=C(C1CC1)N1CC(=O)N2[C@H](CO)[C@@H](c3ccc(Br)cc3)[C@@H]2C1,0,-,-,0,0,-,-,
CS(=O)(=O)C1=NSC2=NC(=O)/C(=C\c3cccn3-c3ccccc3Cl)C(=N)N21,0,0,-,0,0,-,-,
COc1cc([N+](=O)[O-])ccc1NC(=O)Nc1ccc2c(c1)OCCO2,0,0,1.7,0,0,0,0,
O=C(O)CCCSCC(=O)Nc1ccccc1,-,0,-,-,-,-,-,
CC(C)C#Cc1ccc([C@H]2[C@@H](C#N)N(C(=O)c3ccccn3)[C@H]2CO)cc1,0,-,0,0,0,-,-,
Cc1ccccc1C(=O)NCC(=O)OC(C)C(=O)Nc1cccc(S(=O)(=O)N2CCOCC2)c1 (configuration not stated),0,0,1.5,0,0,0,0,
CCN(CC(=O)Nc1c(F)cccc1F)C(=O)CSCC(=O)Nc1cccc(C)c1,0,0,0,0,0,-,-,
C[C@H]1CN([C@@H](C)CO)C(=O)c2cccc(NS(=O)(=O)c3cccs3)c2O[C@@H]1CN(C)Cc1ccc(Cl)c(Cl)c1,0,-,0,0,0,-,-,
CC1=C(O)c2ccccc2C(=O)C1=O,0,-,0,0,0,-,-,
COc1cccc(C(=O)Nc2cccc(NC(=O)c3cccs3)c2)c1,0,0,1.9,0,0,0,0,
CCOc1ccc(C(=O)CCC(=O)Nc2ccc(C)cn2)cc1,0,0,14,0,0,0,0,
Cc1cc(C(=O)N/N=C/c2c[nH]c3ccccc23)cs1,0,0,2.7,0,0,-,0,FGF22 TSA DP=0
O=C(CNC(=O)c1ccc([N+](=O)[O-])cc1)N/N=C\c1ccc(OC(=O)c2ccccc2)cc1,-,0,-,-,-,-,-,
O=C(O)/C=C/C(=O)NNC(=O)c1cc(-c2ccccc2)n[nH]1,0,0,0,0,0,-,-,
C[C@@H]1CN([C@H](C)CO)C(=O)Cc2cc(NS(=O)(=O)c3cccs3)ccc2O[C@@H]1CN(C)Cc1ccc(C(F)(F)F)cc1,0,-,0,0,0,-,-,
O=C(N/N=C/c1c[nH]c2ccc(Br)cc12)c1ccc2c(c1)OCO2,0,0,2.5,0,0,0,0,
